Key:
[1] = system: LoVo; assay: Cytotoxicity against human LoVo cells after 48 hrs by SRB assay; assay type: functional; conditions: for CC50: read-out: LC50 (the source's name)
[2] = system: DU-145; assay: Cytotoxicity against human DU145 cells after 48 hrs by SRB assay; assay type: functional, cell-based; conditions: Homo sapiens, DU-145, 48 h; for CC50: read-out: LC50 (the source's name)
Procedure, shortened: (§1)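 Cells grown in RPMI 1640 with 10% FBS and penicillin/streptomycin at 37 °C and 5% CO₂, trypsinized, then seeded at 5 × 10³/well. After 18 h drug-free attachment, samples in DMSO/EtOH/PBS (0.5:0.5:99) were added for 48 h continuous exposure. Cells were fixed with cold TCA (1 h, 4 °C) and stained with SRB (10 min). Tris-solubilized stain read at 490 nm. Triplicate wells, mean ± SD; GI₅₀ derived.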

[3] = system: PANC-1; assay: Cytotoxicity against human PANC1 cells after 48 hrs by SRB assay; assay type: functional; conditions: PANC-1, 48 h; for CC50: read-out: LC50 (the source's name); procedure, shortened: as §1
[4] = system: SK-MEL-28; assay: Cytotoxicity against human SK-MEL-28 cells after 48 hrs by SRB assay; assay type: functional, cell-based; conditions: Homo sapiens, SK-MEL-28, 48 h; for CC50: read-out: LC50 (the source's name); procedure, shortened: as §1
[5] = system: A549; assay: Cytotoxicity against human A549 cells after 48 hrs by SRB assay; assay type: functional, cell-based; conditions: Homo sapiens, A549, 48 h; procedure, shortened: as §1
[6] = system: HT-29; assay: Cytotoxicity against human HT29 cells after 48 hrs by SRB assay; assay type: functional, cell-based; conditions: Homo sapiens, HT-29, 48 h; for CC50: read-out: LC50 (the source's name); procedure, shortened: as §1
[7] = Cytotoxicity against human IGROV-ET cells after 48 hrs by SRB assay; assay type: functional; conditions: for CC50: read-out: LC50 (the source's name); procedure, shortened: as §1
[8] = Cytotoxicity against human HeLa-APL cells after 48 hrs by SRB assay; assay type: functional; procedure, shortened: as §1
[9] = system: K562; assay: Cytotoxicity against human K562 cells after 48 hrs by SRB assay; assay type: functional; conditions: K562, 48 h; for CC50: read-out: LC50 (the source's name); procedure, shortened: as §1
[10] = system: SK-BR-3; assay: Cytotoxicity against human SKBR3 cells after 48 hrs by SRB assay; assay type: functional; conditions: SK-BR-3, 48 h; for CC50: read-out: LC50 (the source's name); procedure, shortened: as §1
[11] = system: HeLa; assay: Cytotoxicity against human HeLa cells after 48 hrs by SRB assay; assay type: functional; conditions: for CC50: read-out: LC50 (the source's name); procedure, shortened: as §1
[12] = system: LoVo; assay: Cytotoxicity against human doxorubicin resistant LoVo cells after 48 hrs by SRB assay; assay type: functional; conditions: for CC50: read-out: LC50 (the source's name); procedure, shortened: as §1
[13] = system: LNCaP; assay: Cytotoxicity against human LNcaP cells after 48 hrs by SRB assay; assay type: functional; conditions: for CC50: read-out: LC50 (the source's name); procedure, shortened: as §1
[14] = Cytotoxicity against human IGROV cells after 48 hrs by SRB assay; assay type: functional; conditions: for CC50: read-out: LC50 (the source's name); procedure, shortened: as §1

**Q.** For `C/C=C1\NC(=O)[C@H](Cc2ccccc2)NC(=O)[C@@H](C(C)C)NC(=O)[C@@H]([C@H](C)CC)NC(=O)[C@H](NC(=O)[C@H](NC(=O)[C@H](CCCNC(=O)C(F)(F)F)NC(=O)[C@H]2CCCN2C(=O)[C@H](NC(=O)[C@@H](NC(=O)[C@@H](NC(=O)[C@H](NC(=O)CC[C@@H](C)CC)C(C)C)[C@@H](C)OC(=O)C(F)(F)F)C(C)C)C(C)C)[C@H](C)CC)[C@H](C)OC(=O)[C@H](C(C)C)NC1=O`, which GI50 [1] is on record?
**A.** 276 nM

**Q.** And the TGI [1]?
**A.** 284 nM

**Q.** What about the CC50 [1] of the same compound?
**A.** 294 nM

**Q.** What about the TGI [2] of the same compound?
**A.** 1170 nM

**Q.** And the GI50 ([2]; read-out: GI50)?
**A.** 1460 nM

**Q.** What about the CC50 [2] of the same compound?
**A.** 931 nM

**Q.** What about the CC50 [3] of the same compound?
**A.** 1570 nM

**Q.** And the CC50 [4]?
**A.** 1140 nM

**Q.** What about the LC50 [5] of the same compound?
**A.** 1180 nM

**Q.** What about the TGI [5] of the same compound?
**A.** 1200 nM

**Q.** What about the GI50 ([5]; read-out: GI50) of the same compound?
**A.** 1230 nM

**Q.** What about the GI50 [6] of the same compound?
**A.** 329 nM

**Q.** And the TGI [6]?
**A.** 355 nM

**Q.** And the CC50 [6]?
**A.** 381 nM

**Q.** What about the GI50 [7] of the same compound?
**A.** 911 nM

**Q.** What about the GI50 ([7]; read-out: GI50) of the same compound?
**A.** 770 nM

**Q.** What about the CC50 [7] of the same compound?
**A.** 2480 nM

**Q.** What about the GI50 [8] of the same compound?
**A.** 849 nM

**Q.** And the LC50 (concentration giving 50% net cell kill) [8]?
**A.** 679 nM

**Q.** What about the TGI [8] of the same compound?
**A.** 778 nM

**Q.** What about the CC50 [9] of the same compound?
**A.** 1710 nM

**Q.** What about the TGI [10] of the same compound?
**A.** 322 nM

**Q.** And the GI50 ([10]; read-out: GI50)?
**A.** 331 nM

**Q.** What about the CC50 [10] of the same compound?
**A.** 313 nM

**Q.** What about the GI50 [11] of the same compound?
**A.** 656 nM

**Q.** And the TGI [11]?
**A.** 597 nM

**Q.** What about the CC50 [11] of the same compound?
**A.** 543 nM

**Q.** What about the GI50 [12] of the same compound?
**A.** 363 nM

**Q.** What about the TGI [12] of the same compound?
**A.** 396 nM

**Q.** What about the CC50 [12] of the same compound?
**A.** 1130 nM

**Q.** And the GI50 [13]?
**A.** 1140 nM

**Q.** And the TGI [13]?
**A.** 1720 nM

**Q.** What about the CC50 [13] of the same compound?
**A.** 1330 nM

**Q.** And the GI50 [14]?
**A.** 397 nM

**Q.** What about the GI50 ([14]; read-out: GI50) of the same compound?
**A.** 373 nM

**Q.** What about the CC50 [14] of the same compound?
**A.** 281 nM

**Q.** Which results are given for `C/C=C1\NC(=O)[C@H](Cc2ccccc2Cl)NC(=O)[C@@H](C(C)C)NC(=O)[C@@H]([C@H](C)CC)NC(=O)[C@H](NC(=O)[C@H](NC(=O)[C@H](CCCN)NC(=O)[C@H]2CCCN2C(=O)[C@H](NC(=O)[C@@H](NC(=O)[C@@H](NC(=O)[C@H](NC(=O)CCCC(C)C)C(C)C)[C@@H](C)O)C(C)C)C(C)C)[C@H](C)CC)[C@H](C)OC(=O)[C@H](C(C)C)NC1=O`?
**A.** GI50 [1]: 43.4 nM; TGI [1]: 63.5 nM; CC50 [1]: 111 nM; GI50 [2]: 391 nM; GI50 ([2]; read-out: GI50): 180 nM; CC50 [2]: 670 nM; GI50 [3]: 1510 nM; TGI [3]: 1700 nM; CC50 [3]: 1700 nM; GI50 [4]: 638 nM; GI50 ([4]; read-out: GI50): 386 nM; CC50 [4]: 1050 nM; GI50 [5]: 659 nM; LC50 [5]: 1040 nM; GI50 ([5]; read-out: GI50): 418 nM; GI50 [6]: 89 nM; TGI [6]: 113 nM; CC50 [6]: 144 nM; GI50 [7]: 142 nM; GI50 ([7]; read-out: GI50): 97.3 nM; CC50 [7]: 196 nM; GI50 [8]: 312 nM; LC50 (concentration giving 50% net cell kill) [8]: 931 nM; TGI [8]: 533 nM; GI50 [9]: 1850 nM; TGI [9]: 1850 nM; CC50 [9]: 1850 nM; GI50 [10]: 56.8 nM; GI50 ([10]; read-out: GI50): 54.9 nM; CC50 [10]: 111 nM; GI50 [11]: 274 nM; TGI [11]: 506 nM; CC50 [11]: 889 nM; GI50 [12]: 44.3 nM; TGI [12]: 46.9 nM; CC50 [12]: 85.1 nM; GI50 [13]: 92.8 nM; TGI [13]: 359 nM; CC50 [13]: 832 nM; GI50 [14]: 118 nM; GI50 ([14]; read-out: GI50): 72.3 nM; CC50 [14]: 204 nM

**Q.** Which CC50 [1] does the source give for `C/C=C1\NC(=O)[C@H](Cc2ccccc2)NC(=O)[C@@H](C(C)C)NC(=O)[C@@H]([C@H](C)CC)NC(=O)[C@H](NC(=O)[C@H](NC(=O)[C@H](CCCN)NC(=O)[C@H]2CCCN2C(=O)[C@H](NC(=O)[C@@H](NC(=O)[C@@H](NC(=O)[C@@H](C(C)C)N(CCCCCC)CCCCCC)[C@@H](C)O)C(C)C)C(C)C)[C@H](C)CC)[C@H](C)OC(=O)[C@H](C(C)C)NC1=O` here?
**A.** 4060 nM

**Q.** And the CC50 [2]?
**A.** 2280 nM

**Q.** What about the CC50 [3] of the same compound?
**A.** 2270 nM

**Q.** And the CC50 [4]?
**A.** 1660 nM

**Q.** And the LC50 [5]?
**A.** 1160 nM

**Q.** And the CC50 [6]?
**A.** 2030 nM

**Q.** What about the CC50 [7] of the same compound?
**A.** 4230 nM

**Q.** What about the GI50 [8] of the same compound?
**A.** 1810 nM

**Q.** What about the LC50 (concentration giving 50% net cell kill) [8] of the same compound?
**A.** 1220 nM

**Q.** And the TGI [8]?
**A.** 1580 nM

**Q.** And the CC50 [9]?
**A.** 1900 nM

**Q.** And the CC50 [10]?
**A.** 3530 nM

**Q.** And the CC50 [11]?
**A.** 1050 nM

**Q.** What about the CC50 [12] of the same compound?
**A.** 3780 nM

**Q.** What about the GI50 [13] of the same compound?
**A.** 3720 nM

**Q.** And the TGI [13]?
**A.** 3300 nM

**Q.** What about the CC50 [13] of the same compound?
**A.** 1480 nM

**Q.** And the CC50 [14]?
**A.** 1210 nM
